Screens deposited in PubChem BioAssay by Sanford-Burnham Center for Chemical Genomics.
697 NFkB inh: lowers PMA/ionomycin-induced NF-kB signal in 697 B cells. 697 B-cell NF-kB luciferase reporter, 16 h. inhibition, % at 4 µM. hit rate 0.33% among 330,000. AID 435022; in the data active = inhibition above about 35%
Jurkat NFkB inh: inhibitors of the PMA/ionomycin-induced NF-kB reporter in Jurkat cells; PMA/ionomycin-induced NF-kB luciferase reporter, luminescence; inhibition, % at 4 µM; hit rate 0.53% among 330,000; AID 435003; in the data active = inhibition above about 50%
UPR XBP1 act: adaptive UPR (XBP1) activation. activation, % at 20 µM. hit rate 0.33% among 330,000. AID 463104. CHO-XBP1 luciferase reporter, IRE1-XBP1 UPR activation, luminescence; percent of tunicamycin response, DMSO as zero;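 active = versus positive control, 20 µM dose yields 30% or more activation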;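 note: 100% = tunicamycin at 10 µg/mL and 0% = DMSO only wells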
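Material: CHO-XBP1 cells stably carrying IRE1-XBP1-driven luciferase reporter / Amount: 1000 cells per well / Compound: 20 µM, 1% DMSO / Times: 6 h treatment, 37 °C / Detection: luciferase luminescence / Measure: % activation of reporter signal versus tunicamycin and DMSO controls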
CHOP UPR activ: apoptotic UPR (CHOP) activation | CHO-CHOP luciferase reporter, luminescence; percent of tunicamycin response over DMSO baseline | hit rate 0.34% among 330,000 | activation, % at 10 µM | AID 449763;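 active = at 10 µM dose, activation of 40% or more, normalized to positive control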;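 note: 100% = tunicamycin at 10 µg/mL and 0% = DMSO alone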
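Test system: CHO-CHOP cells, stable luciferase reporter of PERK-eIF2a-CHOP signalling | Quantity: 500 CHO-CHOP cells per well | Buffer or medium: F12 plus 10% serum | Compound dosing: 10 µM single point, 0.5% DMSO | Schedule: 6 h compound treatment, 37 °C | Signal: Luciferase luminescence | Control set: Tunicamycin high control, DMSO low control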
CRFR2-BP antag: antagonists of CRF-binding protein/CRF-R2 receptor complex | hit rate 0.59% among 350,000 | HEK293 CRF-R2/CRF-BP, CRF-induced calcium fluorescence | AID 588475 | inhibition, % at 11.8 µM;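 active = inhibition of the ligand-induced calcium signal above about 50% at the single tested concentration, limit read from the data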
Jurkat NFkB conf: inhibitors of the PMA/ionomycin-induced NF-kB reporter in Jurkat cells, retest; shares compounds with Jurkat NFkB inh; Jurkat NF-kB luciferase, 16 h; inhibition, % at 4 µM; hit rate 27% among 2,700; AID 435020;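 active = inhibition reaching about 45% at 4 µM in either replicate, limit read from the data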;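 note: plate controls were PMA/ionomycin stimulated DMSO wells for no effect and unstimulated DMSO wells for full effect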
An asterisk follows results filed as active; x = not tested or not shown. Sampled rows, rich in hits. Any-hit rate of the full collection: about 1.8%.

SMILES	697 NFkB inh	Jurkat NFkB inh	UPR XBP1 act	CHOP UPR activ	CRFR2-BP antag	Jurkat NFkB conf
Cc1ccc(CCNC(=O)C2CCN(S(=O)(=O)c3ccc4nc5c(c(C(=O)O)c4c3)CCCC5)CC2)cc1	-3	-1	-4	0	-8	x
Cc1ccc2nc(-c3ccc(NC(=O)C(C)Sc4nncs4)cc3)sc2c1 (centres undefined)	-163	-167	3	2	-38	-36
COc1ccc2c(c1)C(=O)N1[C@H]3c4cc(Br)ccc4OC[C@@H]3[C@H](c3ccccc3)[C@]1(C)C(=O)N2	31	52*	-2	0	16	53*
CCCc1cc(C(=O)Nc2nccs2)cs1	-88	-166	-1	0	-27	-109
Cc1cccc(OCc2nnc(SCC(=O)c3ccccc3)o2)c1	34	-13	1	5	8	x
c1ccc(-c2cnc(-c3ccccc3)nn2)cc1	-240	-178	-4	-1	-1	-102
COc1ccc(NC(=O)c2ccc(NC(=O)c3cccs3)cc2)cc1	6	-19	7	1	-12	x
CCCCCCCCn1c2c(c(=N)c3ccccc31)CCC2	26	99*	15	16	-19	69*
CC(C)Oc1ccc(C(CCN)C2CCCCC2)cc1 (centres undefined)	8	56*	7	4	-21	11
CCCCN(C(=O)Cc1ccc(S(=O)(=O)N2CCOCC2)s1)c1c(N)n(CCCC)c(=O)[nH]c1=O	4	-6	0	1	5	x
Cc1ccc(O)c(NC(=O)CCC2CCCCC2)c1	3	64*	-2	2	-7	40
COc1ccc(C2N(C(=O)C(F)(F)F)C(C)CN2S(=O)(=O)c2ccc(C)cc2)cc1 (centres undefined)	0	18	-2	2	12	x
c1ccc(-c2cn3c(n2)-c2ccccc2C3)cc1	-222	-160	-3	-3	-3	-147
O=[N+]([O-])c1cccc(N(CC(O)CN2CCCCC2)S(=O)(=O)c2ccccc2)c1 (centres undefined)	5	-4	-2	1	-1	x
CCOC(=O)c1cc(NC(=O)c2ccc(C)cc2)c(=O)oc1C(F)(F)F	-9	-9	1	0	-14	x
CC1=C([N+](=O)[O-])C(c2ccccc2)C2=C(N1)c1ccccc1C2=O (centres undefined)	17	61*	12	-1	8	47*
N#CC(c1ccccn1)c1ncc(C(F)(F)F)cc1Cl (centres undefined)	25	-9	-3	-2	-2	x
CCCN1CCC(=NNc2ccc(S(=O)(=O)N3CCOCC3)cc2[N+](=O)[O-])CC1	-12	64*	2	-1	7	2
COc1ccccc1N1CCN(C(=O)c2ccc(-c3ccc(Cl)cc3)o2)CC1	-48	63*	11	-1	3	53*
CCC(=NCCc1c(C)[nH]c2ccc(C)cc12)C1=C(O)CC(c2ccccc2)CC1=O (centres undefined)	-22	64*	8	2	10	10
Cc1ccccc1S(=O)(=O)Nc1nc2ccccc2nc1N1CCc2ccccc2C1	-135	-166	2	2	-11	-90
COc1ccccc1NC(CC(=O)c1ccccc1)C(=O)OCC(=O)c1ccc(Br)cc1 (centres undefined)	-185	-163	1	3	-5	-60
COc1cccc(NC(=O)c2ccc3c(c2)CCCC3)c1	-21	-153	-1	3	-1	-118
CCCC(=O)NC(c1ccc(C(C)C)cc1)c1ccc2cccnc2c1O (centres undefined)	-33	60*	-2	2	2	81*
COc1ccc(C(=O)NC2CC2)cc1OC1CCN(C(C)CSC)CC1 (centres undefined)	23	5	1	1	-14	x
SMILES	697 NFkB inh	Jurkat NFkB inh	UPR XBP1 act	CHOP UPR activ	CRFR2-BP antag	Jurkat NFkB conf
COc1ccc(-c2nc3ccccc3s2)cc1NC(C)=O	-117	-183	4	6	10	-73
NC(=O)c1ccsc1NC(=O)COC(=O)c1cccnc1Cl	-2	-5	7	4	-7	x
CC(C)Oc1ccc2c(=O)c(-c3ccccc3)coc2c1	-211	-185	-7	2	-4	-83
O=C(CSc1nnc(COc2ccccc2)o1)c1ccccc1	35	15	-1	-1	13	x
Cc1ccc(C)c(OC(=O)CN2C(=O)c3ccccc3C2=O)c1	15	-2	-2	0	2	x
COc1cccc(N2CCN(C(=O)c3ccc(CS(=O)c4ccccc4C)o3)CC2)c1 (centres undefined)	-17	56*	10	0	1	36*
COc1cc(NC(=O)c2cnc(N)s2)cc(C(=O)Nc2cccc(C(F)(F)F)c2)c1	-18	-20	-1	1	-13	x
O=C(c1ccc2snnc2c1)N1CCN(c2ccccc2)CC1	-5	9	3	2	-2	x
Cc1cccc(N2CCN(C(=O)c3ccc(CS(=O)(=O)c4ccccc4C)o3)CC2C)c1 (centres undefined)	9	65*	20	4	14	52*
COc1ccc(C2=NN(C(=O)c3ccco3)C(c3cccs3)C2)cc1OC (centres undefined)	x	x	x	x	4	x
CCCOc1ccc(-c2cn3ccccc3n2)cc1	-159	-140	-7	-4	-13	x
N#CC[C@H](c1ccccc1)N1CCN(Cc2ccccc2)CCC1=O	22	-5	-1	-2	4	x
CC(C)Oc1ccccc1C1CC(=O)Nc2cc3c(cc21)OCCO3 (centres undefined)	-20	78*	6	-1	-36	51*
O=C(N1CCN(c2ccccn2)CC1)N1c2ccccc2Sc2ccccc21	-30	68*	8	1	-3	24
Cc1cccc(NCc2nc3ccccc3n2C)c1	-101	-94	3	5	-23	x
Cn1c(=O)cc(OCC(=O)NCCCN2CCN(c3ccccc3F)CC2)c2ccccc21	15	-1	0	-1	-32	x
CCC(=O)N1CCc2cc(OC)c(OC)cc2C1COc1ccc(F)cc1 (centres undefined)	-13	64*	-4	1	6	-1
O=C1CC(c2cc(F)ccc2F)c2cc3c(cc2N1)CCC3 (centres undefined)	-77	71*	-2	-2	-6	52*
O=C(Nc1ccc2c(c1)OCCO2)Nc1ccc2c(c1)OCO2	-215	-185	-4	-2	9	-93
Cc1cc(C)cc(N2Cc3ccccc3C2)c1	0	-18	1	2	-31	x
O=C(COc1ccc(C(=O)c2ccccc2)cc1)NCc1ccc(F)cc1	-4	69*	1	-1	14	41
COc1ccc2nc(Nc3ccccc3OC)sc2c1	-191	-195	1	4	2	-123
CCOC(=O)C1=CC[C@H]2c3c(c4ccccc4n3C)C[C@H]1N2C	-8	-13	-3	-1	-2	x
Nc1nc2n[nH]nc2c(=O)[nH]1	-52	64*	-1	2	0	74*
